According to ChEMBL document CHEMBL4406918, “Inhibitory Effects of Multivalent Polypeptides on the Proliferation and Metastasis of Breast Cancer Cells” (ACS Med Chem Lett, 2019):
The source made the active and inactive calls. The rule behind the calls is not given here.

What was measured:
[1] = test system: 4T1; experiment: Induction of cell cycle arrest in mouse 4T1 cells assessed as accumulation at G2/M phase at 0.4 mM incubated for 24 hrs by PI staining based flow cytometric analysis (reference value: 19.82%); type: functional
[2] = Toxicity in BALB/c mouse xenografted with mouse 4T1 cells assessed as induction of morphological lesions in spleen at 10 mg/kg administered intratumorally and measured after 24 days by H and E staining based inverted optical microscopic method; type: organism-based; details: in vivo, other, 576 h
[3] = biological target: Matrix metalloproteinase-9 (Mus musculus) (UniProt P41245); experiment: Residual MMP9 activity in mouse 4T1 cells at 0.2 mM incubated for 24 hrs by coomassie brilliant blue staining based gelatin zymography assay relative to control
[4] = Toxicity in BALB/c mouse xenografted with mouse 4T1 cells assessed as change in body weight at 10 mg/kg administered intratumorally and measured after 24 days; type: organism-based; details: in vivo, other, 576 h
In short: (§1)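 BALB/c mice bearing subcutaneous 4T1 tumours received 6 doses of 10 mg/kg, with equal YSL-monomer molar amounts across compounds and saline as control. Tumour volume growth curves and body weights were tracked. Mean ± SD, n = 5.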

[5] = test system: 4T1; experiment: Antiproliferative activity against mouse 4T1 cells at 0.1 mM incubated for 24 hrs by MTT assay; type: functional, cell-based
[6] = test system: 4T1; experiment: Inhibition of metastasis in mouse 4T1 cells assessed as disruption in F-actin arrangement at 0.2 mM incubated for 24 hrs by Hoechst 33342 staining based confocal laser scanning microscopic method; type: functional, cell-based
In short: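 After 24 h at 0.2 mM, 4T1 cells were stained for F-actin with Alexa Fluor 488 phalloidin and for nuclei with Hoechst 33342, then imaged by fluorescence for cytoskeletal arrangement and cell morphology.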

[7] = test system: Erythrocyte; experiment: Hemolytic activity in BALB/c mouse RBC at 3.2 mM incubated for 2 hrs by UV-Vis spectrophotometric analysis; type: ADME, cell-based; details: 3200 µM
In short: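 Hemolysis assay on red blood cells with dendrimers up to 3.2 mM. Result is expressed as hemolysis rate, with under 5% taken as acceptable.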

[8] = test system: 4T1; experiment: Antitumour activity against mouse 4T1 cells xenografted in BALB/c mouse assessed as reduction in number of Ki67 positive tumor cells at 10 mg/kg administered intratumorally and measured after 24 days by H and E staining based inverted optical microscopic method; type: functional, organism-based
In short: (§2)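 BALB/c mice bearing subcutaneous 4T1 tumours received 6 doses at 10 mg/kg body weight, matched for YSL monomer molar amount, with saline as control. Tumour sections were stained for H&E, CD31, Ki-67 and TUNEL. n = 5.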

[9] = test system: 4T1; experiment: Antiproliferative activity against mouse 4T1 cells assessed as cell death at 0.2 mM incubated for 24 hrs by MTT assay relative to control; type: functional
In short: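 Mouse 4T1 breast cancer cells exposed for 24 h (doses include 0.1 and 0.2 mM), then read by MTT for viability or cell death. Mean ± SD, n = 6.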

[10] = test system: 4T1; experiment: Induction of apoptosis in mouse 4T1 cells assessed as early apoptotic cells at 0.4 mM incubated for 24 hrs by Annexin V-FITC/PI based FACS analysis (reference value: 0.76%); type: functional
[11] = Toxicity in BALB/c mouse xenografted with mouse 4T1 cells assessed as induction of morphological lesions in kidney at 10 mg/kg administered intratumorally and measured after 24 days by H and E staining based inverted optical microscopic method; type: organism-based; details: in vivo, other, 576 h
[12] = test system: 4T1; experiment: Induction of apoptosis in mouse 4T1 cells assessed as late apoptotic cells at 0.4 mM incubated for 24 hrs by Annexin V-FITC/PI based FACS analysis (reference value: 6.62%); type: functional
[13] = test system: 4T1; experiment: Antitumour activity against mouse 4T1 cells xenografted in BALB/c mouse assessed as increase in cytotoxic tumor cell death at 10 mg/kg administered intratumorally and measured after 24 days by H and E staining based inverted optical microscopic method; type: functional, organism-based; in short: as §2
[14] = Toxicity in BALB/c mouse xenografted with mouse 4T1 cells assessed as change in serum creatinine level at 10 mg/kg administered intratumorally and measured after 24 days; type: organism-based; details: in vivo, other, 576 h
[15] = test system: 4T1; experiment: Antitumour activity against mouse 4T1 cells xenografted in BALB/c mouse assessed as reduction in size of lung tumor metastatic nodules at 10 mg/kg administered intratumorally and measured after 24 days by H and E staining based inverted optical microscopic method; type: functional, organism-based
In short: (§3)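 After 6 doses of 10 mg/kg to 4T1 tumour-bearing BALB/c mice (saline control), lungs were photographed whole and examined histopathologically for the number and size of metastatic nodules.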

[16] = Toxicity in BALB/c mouse xenografted with mouse 4T1 cells assessed as induction of morphological lesions in heart at 10 mg/kg administered intratumorally and measured after 24 days by H and E staining based inverted optical microscopic method; type: organism-based; details: in vivo, other, 576 h
[17] = test system: 4T1; experiment: Antitumour activity against mouse 4T1 cells xenografted in BALB/c mouse assessed as inhibition in tumor growth at 10 mg/kg administered intratumorally and measured every 3 days for 24 days; type: functional, organism-based; in short: as §1
[18] = test system: 4T1; experiment: Inhibition of metastasis in mouse 4T1 cells assessed as shortening in actin filaments at 0.2 mM incubated for 24 hrs by Hoechst 33342 staining based confocal laser scanning microscopic method; type: functional, cell-based
In short: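 After 24 h treatment, 4T1 cells were stained with Alexa Fluor 488 phalloidin for F-actin and Hoechst 33342 for nuclei, then imaged by fluorescence microscopy to assess cytoskeleton and cell morphology.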

[19] = test system: 4T1; experiment: Induction of cell cycle arrest in mouse 4T1 cells assessed as accumulation at S phase at 0.4 mM incubated for 24 hrs by PI staining based flow cytometric analysis (Rvb =42.35%); type: functional
[20] = Stability in fetal bovine serum assessed as parent compound remaining measured after 12 hrs by RP-HPLC analysis; type: ADME, cell-free, Bos taurus; details: cattle, read-out: Stability
In short: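 Peptides incubated in serum, and the fraction of intact YSL was measured over time up to 12 h, including a 4 h point.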

[21] = test system: 4T1; experiment: Induction of cell cycle arrest in mouse 4T1 cells assessed as accumulation at G0/G1 phase at 0.4 mM incubated for 24 hrs by PI staining based flow cytometric analysis (reference value: 37.78%); type: functional
[22] = test system: 4T1; experiment: Inhibition of cell migration in mouse 4T1 cells assessed as migration frequency at 0.2 mM incubated for 24 hrs by crystal violet staining based transwell assay relative to control; type: functional; parameters: scale not given: the % may be the effect or the level left
In short: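 4T1 cells, Transwell migration with 24 h exposure to 0.2 mM. Migration rate comes from counting cells on the bottom of the porous membrane. Mean ± SD, n = 3.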

[23] = test system: 4T1; experiment: Induction of apoptosis in mouse 4T1 cells at 0.4 mM incubated for 24 hrs by PI staining based inverted microscopic method; type: functional, cell-based
In short: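 Live–dead staining of 4T1 cells after 24 h exposure to 0.4 mM, read by PI staining. A 0.8 mM level was also examined.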

[24] = test system: 4T1; experiment: Antitumour activity against mouse 4T1 cells xenografted in BALB/c mouse assessed as increase in damage of tumor tissue at 10 mg/kg administered intratumorally and measured after 24 days by H and E staining based inverted optical microscopic method; type: functional, organism-based
In short: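 Tumours from 4T1-bearing BALB/c mice given 6 doses of 10 mg/kg (saline control) were sectioned and stained with H&E, plus CD31, Ki-67 and TUNEL.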

[25] = Toxicity in BALB/c mouse xenografted with mouse 4T1 cells assessed as induction of morphological lesions in liver at 10 mg/kg administered intratumorally and measured after 24 days by H and E staining based inverted optical microscopic method; type: organism-based; details: in vivo, other, 576 h
[26] = test system: 4T1; experiment: Antitumour activity against mouse 4T1 cells xenografted in BALB/c mouse assessed as reduction in number of lung tumor metastatic nodules at 10 mg/kg administered intratumorally and measured after 24 days by H and E staining based inverted optical microscopic method; type: functional, organism-based; in short: as §3

Sequence of Matrix metalloproteinase-9 (Mus musculus) (P41245 whole entry): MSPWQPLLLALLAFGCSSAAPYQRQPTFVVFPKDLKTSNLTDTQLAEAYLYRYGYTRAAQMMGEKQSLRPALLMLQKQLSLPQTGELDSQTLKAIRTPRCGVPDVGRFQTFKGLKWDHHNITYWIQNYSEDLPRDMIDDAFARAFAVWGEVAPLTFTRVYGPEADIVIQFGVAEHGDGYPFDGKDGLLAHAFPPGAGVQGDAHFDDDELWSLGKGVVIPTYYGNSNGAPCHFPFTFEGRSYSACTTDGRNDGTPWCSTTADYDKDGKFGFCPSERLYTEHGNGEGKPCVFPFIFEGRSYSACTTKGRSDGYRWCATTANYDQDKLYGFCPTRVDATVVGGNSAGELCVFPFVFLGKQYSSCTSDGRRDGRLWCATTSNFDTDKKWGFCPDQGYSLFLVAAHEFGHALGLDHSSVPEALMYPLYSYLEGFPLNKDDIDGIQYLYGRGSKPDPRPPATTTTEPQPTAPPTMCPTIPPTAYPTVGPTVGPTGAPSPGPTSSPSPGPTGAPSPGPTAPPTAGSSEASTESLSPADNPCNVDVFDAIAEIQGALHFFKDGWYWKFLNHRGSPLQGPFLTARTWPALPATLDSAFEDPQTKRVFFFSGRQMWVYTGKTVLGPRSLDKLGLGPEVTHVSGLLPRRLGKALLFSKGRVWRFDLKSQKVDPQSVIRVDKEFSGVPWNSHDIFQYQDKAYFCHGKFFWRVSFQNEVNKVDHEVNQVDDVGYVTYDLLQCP

COC(=O)[C@H](CCCCNC(=O)[C@H](CCCCNC(=O)[C@H](CCCCNC(=O)[C@H](CC(C)C)NC(=O)[C@H](CO)NC(=O)[C@@H](N)Cc1ccc(O)cc1)NC(=O)[C@H](CC(C)C)NC(=O)[C@H](CO)NC(=O)[C@@H](N)Cc1ccc(O)cc1)NC(=O)[C@H](CCCCNC(=O)[C@H](CC(C)C)NC(=O)[C@H](CO)NC(=O)[C@@H](N)Cc1ccc(O)cc1)NC(=O)[C@H](CC(C)C)NC(=O)[C@H](CO)NC(=O)[C@@H](N)Cc1ccc(O)cc1)NC(=O)[C@H](CCCCNC(=O)[C@H](CCCCNC(=O)[C@H](CC(C)C)NC(=O)[C@H](CO)NC(=O)[C@@H](N)Cc1ccc(O)cc1)NC(=O)[C@H](CC(C)C)NC(=O)[C@H](CO)NC(=O)[C@@H](N)Cc1ccc(O)cc1)NC(=O)[C@H](CCCCNC(=O)[C@H](CC(C)C)NC(=O)[C@H](CO)NC(=O)[C@@H](N)Cc1ccc(O)cc1)NC(=O)[C@H](CC(C)C)NC(=O)[C@H](CO)NC(=O)[C@@H](N)Cc1ccc(O)cc1
Activity [1]: 7.08% | Activity [2]: Non-Toxic | residual activity [3]: 34% | Activity [4]: Non-Toxic | Activity [5]: inactive | F-actin disruption (qualitative) [6]: Active | Activity [7]: Non-Toxic | Activity [8]: Active | Activity [9]: 20% | Activity [10]: 3.95% | Activity [11]: Non-Toxic | Activity [12]: 56.2% | Activity [13]: Active | Activity [14]: Non-Toxic | Activity [15]: Active | Activity [16]: Non-Toxic | Activity [17]: Active | inhibition [18]: Active | Activity [19]: 46.42% | remaining at 12 h [20]: > 80% | Activity [21]: 44.44% | Activity [22]: 10% | Activity [23]: Active | Activity [24]: Active | Activity [25]: Non-Toxic | Activity [26]: Active
